From PubChem
MsrA inh – bovine MsrA inhibition | purified bovine MsrA, absorbance read-out | inhibition, % at 15.5 µM | 360,000 tested, 0.75% active | AID 651718;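 also: 0% = vehicle wells with enzyme and 100% = reference inhibitor wells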
bovine MsrA act – bovine methionine sulfoxide reductase A activation. 360,000 tested, 0.3% active. purified bovine MsrA, absorbance read-out. activation, % at 10.6 µM; in the data active = activation above about 7.5%;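 also: 0% = vehicle and 100% = reference activator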
MT1-MMP act inh – inhibitors of human MT1-MMP activation; P50281; HT1080 RFP-PRO-GFP cells, GFP/RFP ratio fluorescence, overnight; percent of plate control window, DMSO zero; GFP/RFP ratio change, % at 20 µM; 360,000 tested, 0.061% active; AID 651647;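 active = GFP/RFP ratio change of at least 30% with cell ATP level not reduced by more than half and red fluorescence within 50% of control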
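Compound: 20 µM single dose, 1% DMSO / System: HT1080 RFP-PRO-GFP cells / Controls: DMSO and RFP-L50D-GFP cell wells / Read-out basis: GFP/RFP fluorescence ratio / Schedule: overnight compound exposure at 37 °C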
p-CIP stab down – lowers stability of the mouse p/CIP coactivator protein; Q05BA5; F442A p/CIP-EGFP cells, EGFP fluorescence, 16 h; decrease of EGFP signal, % at 10 µM; 290,000 tested, 0.01% active; AID 1984;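 active = EGFP signal decrease of at least 30% at 10 µM or well 3 SD below plate mean, unless failing retest; inactive = the rest, including hits failing retest or dose response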
Target sequence (Q05BA5 1-1403): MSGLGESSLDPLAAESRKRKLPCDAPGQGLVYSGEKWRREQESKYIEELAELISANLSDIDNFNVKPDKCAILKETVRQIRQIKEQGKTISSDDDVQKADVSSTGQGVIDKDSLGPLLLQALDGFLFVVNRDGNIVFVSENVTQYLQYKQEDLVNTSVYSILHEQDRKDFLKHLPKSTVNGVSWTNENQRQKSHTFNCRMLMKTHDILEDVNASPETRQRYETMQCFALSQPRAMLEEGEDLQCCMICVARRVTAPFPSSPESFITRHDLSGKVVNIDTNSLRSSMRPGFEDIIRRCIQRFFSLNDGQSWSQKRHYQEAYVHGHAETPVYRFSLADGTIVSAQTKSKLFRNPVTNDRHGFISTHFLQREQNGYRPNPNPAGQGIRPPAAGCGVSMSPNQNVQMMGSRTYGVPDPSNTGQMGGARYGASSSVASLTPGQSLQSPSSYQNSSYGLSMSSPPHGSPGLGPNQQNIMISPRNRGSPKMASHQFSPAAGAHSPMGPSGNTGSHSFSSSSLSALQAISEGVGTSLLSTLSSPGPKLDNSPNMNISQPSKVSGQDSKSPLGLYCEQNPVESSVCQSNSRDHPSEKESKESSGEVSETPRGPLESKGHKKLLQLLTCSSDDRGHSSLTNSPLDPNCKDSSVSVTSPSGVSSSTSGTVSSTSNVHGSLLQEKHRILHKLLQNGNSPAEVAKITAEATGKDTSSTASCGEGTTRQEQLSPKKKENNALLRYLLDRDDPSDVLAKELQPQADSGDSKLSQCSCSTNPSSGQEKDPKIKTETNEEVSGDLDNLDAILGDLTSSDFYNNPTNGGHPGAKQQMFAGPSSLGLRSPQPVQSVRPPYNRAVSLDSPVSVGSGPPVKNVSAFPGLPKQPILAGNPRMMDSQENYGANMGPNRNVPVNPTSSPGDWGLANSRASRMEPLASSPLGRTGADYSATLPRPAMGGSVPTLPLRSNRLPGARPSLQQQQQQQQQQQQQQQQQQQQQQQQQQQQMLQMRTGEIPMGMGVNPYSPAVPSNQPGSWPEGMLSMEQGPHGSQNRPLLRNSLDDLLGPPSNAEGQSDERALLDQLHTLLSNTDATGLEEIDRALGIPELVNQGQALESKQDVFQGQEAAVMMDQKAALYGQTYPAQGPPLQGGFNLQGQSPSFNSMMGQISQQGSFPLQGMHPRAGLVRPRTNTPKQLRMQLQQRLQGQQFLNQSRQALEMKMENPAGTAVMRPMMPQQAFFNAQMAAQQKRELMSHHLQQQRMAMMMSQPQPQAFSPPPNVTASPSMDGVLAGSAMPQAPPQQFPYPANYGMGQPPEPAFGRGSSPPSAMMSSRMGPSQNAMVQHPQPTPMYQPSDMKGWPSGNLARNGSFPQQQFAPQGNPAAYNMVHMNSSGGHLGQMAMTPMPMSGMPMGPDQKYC
SKN-1 block – blocks SKN-1 activity in C. elegans | inhibition, % at 21.8 µM | C. elegans VP596 Pgst-4::GFP/RFP ratio, acrylamide-induced, 24 h | AID 624304 | 360,000 tested, 0.49% active;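 active = interference check ratio from 0.5 to 1.5 plus GFP to RFP signal ratio inhibition reaching or exceeding a fixed threshold, cut at about 30% in these data, passing the limit was not always enough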
MsrA conf – confirmation of bovine MsrA inhibitors. shares compounds with MsrA inh. purified bovine MsrA, absorbance read-out. inhibition, % at 15.5 µM. 2,300 tested, 41% active;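 also: coupled to thioredoxin reductase with NADPH and selenocystamine and DMSO as substrate; 0% = vehicle only and 100% = full effect of reference inhibitor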
* marks the source's active call; other numbers are inactive results; x = no result shown. The list is not random: actives were taken first. Their share in the collection is about 1.6%. Rule as the data show it, unless noted: active = inhibition above about 4.5%; inactive = the rest.

SMILES	MsrA inh	bovine MsrA act	MT1-MMP act inh	p-CIP stab down	SKN-1 block	MsrA conf
COc1cc(/C=N\NC(=O)CNC(=O)C2COc3ccccc3O2)ccc1O (stereo not drawn)	0	-7	2	3	-2	x
N#C/C(=C\c1ccc(O)c(Br)c1)C(=O)NCc1ccccc1	-1	-3	4	-16	8	x
CC(C)C1S/C(=N/N=C/c2cccs2)NC1=O (stereo not drawn)	6.8*	-8	4	5	3	4
CC(=O)COc1ccc2oc(=O)cc(-c3cc4ccccc4o3)c2c1	13*	-3	-6	-8	25	12*
O=C(Nc1cccc(C(=O)O)c1)/C(=C\c1ccccc1)NC(=O)c1ccccc1	3	-5	0	14	-2	x
COc1c(O)ccc(/C=N\NC(=O)c2ccc3c(c2)OCO3)c1[N+](=O)[O-]	8.1*	-4	0	-22	7	4.9*
COCc1cc(N2CCN(C(=O)OC(C)(C)C)C[C@H]2C)ccc1N1CCN(Cc2ccccc2)[C@@H](C)C1	1	x	x	x	x	x
Cc1cc(Cl)c(OCCCCN2CCOCC2)c(Br)c1	-1	-4	6	-6	-18	x
O=C(O)CC1S/C(=N/N=C/c2ccc([N+](=O)[O-])cc2)N(c2ccc(O)cc2)C1=O (stereo not drawn)	6.8*	-4	4	-8	10	3
COC(=O)CC/C(C)=N\Nc1ccc([N+](=O)[O-])cc1[N+](=O)[O-]	6.3*	-3	11	5	-3	9.5*
CN(C)N=Nc1nc2c(c(=O)n(C)c(=O)n2C)n1C	5.8*	-4	1	-6	18	4
COC(=O)N/N=C/c1ccc(-c2cccc(Cl)c2)o1	6.4*	-2	13	-8	6	5.1*
O=C(NC1CCCC1)[C@@H]1CCCN1C(=O)[C@@H](NS(=O)(=O)c1ccc(F)cc1F)c1ccccc1	0	x	x	x	x	x
CC(C)C[C@H]1COc2cccc(N3CCOCC3)c2S(=O)(=O)N1	0	x	x	x	x	x
COC(=O)Cc1nnn2c1CC(OC)c1ccccc1-2 (stereo not drawn)	0	x	x	x	x	x
CCOC(=O)C1=Nc2ccccc2C1=[N+]=[N-]	5.7*	-6	-11	-6	23	3
O=C(NCc1nc2ccccc2[nH]1)C1=C[C@@H](C2CCCCC2)C[C@@H](OCc2ccc(CO)cc2)O1	0	-6	1	-2	19	x
C[C@@H]1ON(C)[C@H]2C[C@H]3c4cc(-c5ccc(F)cc5)ccc4CCN3C[C@@H]12	-1	x	x	x	x	x
Nc1nc2c(ncn2[C@@H]2O[C@H](C(=O)N[C@@H](Cc3ccccc3)C(=O)NCC3CCCCC3)[C@@H](O)[C@H]2O)c(=O)[nH]1	0	x	x	x	x	x
COc1cc2c(c(OC3OC(CO)C(O)C(O)C3O)c1)C(=O)CC(c1ccc(O)cc1)O2 (stereo not drawn)	-1	x	x	x	x	x
C=CCOc1cccc(/C=C\c2nc(O)c([N+](=O)[O-])c(=O)[nH]2)c1	4.8*	-2	1	-2	16	4
COC(=O)C1=C(C)N(Cc2cccc(C(F)(F)F)c2)C(=NCc2cc(OC)c(OC)c(OC)c2)NC1c1ccccc1 (stereo not drawn)	-1	x	x	x	x	x
Cc1ccc(/C=C/C(=O)Nc2nccs2)o1	5.5*	-5	-7	-3	9	7.8*
O=C1N=C(N2CCOCC2)S/C1=C\c1cccnc1	2	1	-2	-12	-11	x
Cc1cccc(-c2nnc(NC(=O)c3ccco3)s2)c1	4.8*	-4	1	22	17	2
SMILES	MsrA inh	bovine MsrA act	MT1-MMP act inh	p-CIP stab down	SKN-1 block	MsrA conf
Fc1ccccc1Nc1nc2ccccc2n2nnnc12	11*	-4	-5	-10	10	7.3*
COc1cc([N+](=O)[O-])ccc1NC(=O)CN(C)C	2	-3	-4	8	11	x
Cc1ccccc1N=C1c2ccccc2C(=O)C1[N+](=O)[O-] (stereo not drawn)	5.8*	-2	-2	-9	-7	4
CCCCCCCCN1C(=O)[C@@H](CC(=O)N2CCCCC2)C[C@@]2(C(=O)OC)C1=C[C@H](C1CCCC1)O[C@@H]2C	0	x	x	x	x	x
COC(=O)C1=C(C)N(C)C(=NCC2CC2)NC1c1cccc(C(F)(F)F)c1 (stereo not drawn)	-1	x	x	x	x	x
Cc1cc2oc(=O)cc(-c3cc4ccccc4o3)c2cc1O	6.5*	-4	-5	-7	1	4
COc1cccc(CN(C)[C@H]2C[C@H]3c4[nH]c5ccccc5c4CCN3C[C@H]2[C@H](C)O)c1OC	-1	x	x	x	x	x
Cc1cccn2c(=O)c3cc(C(=O)NCc4ccccc4)c(=N)n(CCCN4CCOCC4)c3nc12	0	-2	10	x	-11	x
CC1CCN(C2=NC(=O)/C(=C/c3cccc(O)c3)S2)CC1	4.7*	-2	-10	-3	-10	2
Nc1ccc(C(=O)N/N=C\C=C\c2cccc([N+](=O)[O-])c2)cc1	9.9*	-10	5	-23	9	6.8*
COC(=O)Cc1nnn2c1[C@@H](C)[C@@H](c1ccccc1Br)OC[C@H](C)C2	-1	x	x	x	x	x
Cc1cccn2c(=O)c3cc(C(=O)NCCN4CCOCC4)c(=N)n(CCCN4CCOCC4)c3nc12	5.4*	-2	5	-4	-7	0
COc1ccc(OCc2nnc(SCC(=O)NC3CC4CCC3C4)o2)cc1 (stereo not drawn)	-1	-2	0	-6	5	x
Cc1cccc(CN2[C@@H](C)[C@H](c3ccccc3)Oc3cc(Br)ccc3S2(=O)=O)c1	-1	x	x	x	x	x
Clc1cncc(Cl)c1N/N=C/c1ccncc1	4.9*	-5	-26	9	7	4
Cc1[nH]n(-c2ccccc2)c(=O)c1C=Nc1ccc(S(=O)(=O)Nc2nccs2)cc1	5.7*	-3	-3	2	3	3
CCOC(=O)CN1C(=O)[C@]2(OCCC=C[C@H]2C)c2ccccc21	3	x	x	x	x	x
NCCCC(C(=O)O)N(C(=O)OCc1ccccc1)C(=O)OCc1ccccc1 (stereo not drawn)	-1	x	x	x	x	x
Clc1ccccc1CSc1nnc(-c2ccccn2)n1Cc1ccco1	1	-5	-3	-6	-4	x
CCCN(CCC)CCN1CCN(C(=O)[C@H](CCc2ccccc2)NC(=O)[C@H]2O[C@@H](n3cnc4c(N)ncnc43)[C@H](O)[C@@H]2O)CC1	1	x	x	x	x	x
CC(Cc1ccccc1)=NNc1ccc([N+](=O)[O-])cc1[N+](=O)[O-]	-1	-1	18	x	3	x
Cn1cnnc1Sc1ccc(/C=C/C(=O)c2ccc(O)cc2)cc1[N+](=O)[O-]	5.7*	-12	13	1	2	3
CCOc1ccc(C(O)c2nccn2Cc2ccccc2)cc1 (stereo not drawn)	8.8*	-8	1	-5	-2	5
C=CCn1c(NC(=O)c2ccco2)nc2ccccc21	4.8*	-4	0	-11	3	2
COc1ccc(C=NNc2nc3c([nH]2)c(=O)n(C)c(=O)n3C)cc1	5.5*	-3	1	x	-9	3
CN(c1ccc(NC(=O)CCc2c[nH]c3ccccc23)cc1)c1ccccn1	0	x	x	x	x	x
O=C(c1ccccc1)N1CCC2CCN(CCc3ccccc3)CC21 (stereo not drawn)	1	x	x	x	x	x
